From PubChem
SR-BI DiI inh – inhibitors of mouse SR-BI mediated HDL lipid uptake | ldlA[mSR-BI] CHO cells, DiI-HDL uptake fluorescence, 3 h | AID 488896 | Q61009 | 0.96% of 320,000 active | inhibition, % at 12.5 µM;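 active = mean replicate inhibition of at least 70% and a set share of replicates each scoring 70 or more; inconclusive = meets just one of the two criteria; inactive = fails both criteria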;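 also: 0% = median of neutral control wells and 100% = median of positive control wells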
Target sequence (Q61009 whole entry, looked up): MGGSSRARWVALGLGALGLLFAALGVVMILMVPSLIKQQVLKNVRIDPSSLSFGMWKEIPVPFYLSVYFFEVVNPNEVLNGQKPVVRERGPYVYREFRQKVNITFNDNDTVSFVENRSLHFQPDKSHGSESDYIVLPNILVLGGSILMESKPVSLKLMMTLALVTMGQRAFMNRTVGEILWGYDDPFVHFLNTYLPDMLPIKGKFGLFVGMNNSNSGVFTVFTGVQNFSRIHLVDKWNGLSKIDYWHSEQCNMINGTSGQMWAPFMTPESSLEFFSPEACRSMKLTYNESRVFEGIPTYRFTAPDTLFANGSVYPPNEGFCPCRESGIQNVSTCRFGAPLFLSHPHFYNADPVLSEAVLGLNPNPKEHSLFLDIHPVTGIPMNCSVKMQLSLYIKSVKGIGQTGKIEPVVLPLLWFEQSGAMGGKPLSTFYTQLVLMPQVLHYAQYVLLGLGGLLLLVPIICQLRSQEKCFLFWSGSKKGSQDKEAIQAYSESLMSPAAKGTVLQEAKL
GASC-1 inh – human JMJD2C demethylase inhibition; Q9H3R0; 0.069% of 330,000 active; inhibition, % at 2.35 µM; GST-JMJD2C(1-420) H3K9me3 demethylation, DELFIA europium;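 active = more than half of a compound's replicate wells show inhibition beyond 50%, single wells judged on their own value; inconclusive = some, but no more than half, of replicates pass 50% inhibition; inactive = no replicate passes 50% inhibition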;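 also: signal counts dimethyl H3K9 product captured on neutravidin plate; 0% = median of DMSO wells and 100% = 0.3 times that DMSO median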
AHR act – human AHR activation; AHR-responsive luciferase reporter cells, luminescence; activation, % at 5 µM; 2.5% of 320,000 active; in the data active = activation above about 47%;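 also: 0% = vehicle wells and 100% = reference agonist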
SR-BI uptake up – activators of SR-BI mediated HDL lipid uptake. CHO ldlA[mSR-BI] cells, DiI-HDL uptake fluorescence, 3 h; 100 = double the neutral-control signal. activation, % at 12.5 µM. 0.096% of 320,000 active;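 active = mean replicate activation of at least 60% and every replicate at or above 60%; inconclusive = mean or all-replicate condition met, but not both; inactive = mean below 60% and not all replicates reaching 60%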;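 also: 0% = median plate neutral-control signal and 100% = twice that signal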
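Test system: SR-BI-overexpressing, LDLR-lacking CHO cells; Medium: Ham's F12 with 0.5% BSA, HEPES 25 mM, pH 7.4; Schedule: 3 h, 37 °C; Technique: bottom-read fluorescence, 550/595 nm.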
GAA850 FXN act – increases GAA850 frataxin promoter reporter activity; AID 540364; activation, % at 6 µM; 0.56% of 360,000 active; HEK293 lucGAA850 FXN promoter luciferase reporter, 24 h; percent of 10 µM SAHA response;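 active = activation above the average of all compounds screened plus 3 SD, cutoff fixed separately per campaign, cut at about 7.5% in these data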;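 also: 0% = DMSO wells and 100% = 10 µM SAHA wells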
AHR act confirm – confirmation of human aryl hydrocarbon receptor activators | shares compounds with AHR act | human cells, AHR-responsive luciferase reporter, luminescence | activation, % at 9 µM | 87% of 2,300 active; in the data active = activation above about 49%;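 also: HepG2 hepatoma cells carrying a DRE-driven firefly luciferase reporter; 0% = vehicle wells and 100% = reference agonist wells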
PXR act counter – activates human PXR in AHR activator counter-screen; activation, % at 11.6 µM; shares compounds with AHR act; 88% of 2,300 active; cell-based PXR reporter, luciferase luminescence; in the data active = activation above about 11%;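 also: human hepatoma DPX-2 cells expressing full-length human PXR; 0% = DMSO and 100% = reference agonist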
DiI quencher – DiI fluorescence quenching in cell-free counter-screen; shares compounds with SR-BI DiI inh; cell-free DiI-HDL fluorescence quenching, 30 min; AC50, µM (doses to about 35 µM), for the others: at the highest dose activity change, negative = quenching; 20% of 470 active; AID 540326;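 active = quenching, a falling signal, with AC50 below a set limit tied to the top valid dose, actives reach about 32 µM in these data; inconclusive = no clear call, values can overlap the other calls; inactive = rising signal, and the rest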
GAA30 FXN cntr – activates GAA30 frataxin promoter, counter-screen for GAA850 activators; shares compounds with GAA850 FXN act; HEK293 lucGAA30 FXN promoter luciferase, 24 h; DMSO = 0%, 5 µM ipriflavone = 100%; activation, % at 6 µM; 66% of 1,900 active; AID 588350;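 active = mean activation above the mean of solvent-only control wells plus 3 SD, cut at about 22% in these data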;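 also: counterscreen of GAA850 promoter hits where activity marks nonselective or luminescence artifacts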
GAA850 confirm – GAA850 FXN promoter activation confirmation | shares compounds with GAA850 FXN act | HEK293 lucGAA850 FXN promoter luciferase reporter, 24 h; 100% = activation by SAHA | activation, % at 6 µM | 86% of 1,900 active;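 active = mean activation above a set limit taken from the primary screen, cut at about 8% in these data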;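 also: 0% = DMSO wells and 100% = 10 µM SAHA wells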
The depositor's hits bear a star; ? = inconclusive; nt = no result given. Sampled rows, rich in hits. Any-hit rate of the full collection: about 3.7%.

SMILES | SR-BI DiI inh | GASC-1 inh | AHR act | SR-BI uptake up | GAA850 FXN act | AHR act confirm | PXR act counter | GAA30 FXN cntr | GAA850 confirm | others
Fc1cccc(/C=N/Nc2ncnc3nc[nH]c23)c1 | -4.9 | 7.3 | 105.4* | 4.9 | 10.4* | 77.6* | 32.7* | 113.1* | 48.7*
COc1cccc(-c2csc(N3CCN(C(=O)NC45CC6CC(CC(C6)C4)C5)CC3)n2)c1 | -17.2 | 19.5 | 10.6 | 17.2 | -0.8 | nt | nt | nt | nt | DiI quencher=-6.1%
CCOC(=O)/C(C#N)=C/Nc1cc(C(C)(C)C)sc1C(C)=O | 22.1 | 10.0 | 17.1 | -22.1 | 0.7 | nt | nt | nt | nt
CCC(C)Oc1cc(-c2ccnc(Nc3cccc(Cl)c3)n2)ccn1 (stereo not given) | 26.0 | 6.3 | 114.2* | -26.0 | 22.3* | 72.1* | 31.3* | 40.2* | 81.6*
CNC(=O)c1ccc(NC(=O)CC2SC(N3CCCC3)=NC2=O)cc1 (stereo not given) | 20.6 | -0.6 | -1.0 | -20.6 | -1.3 | nt | nt | nt | nt
Cc1ccc(/C=N/Nc2ncnc3nc[nH]c23)cc1 | nt | 1.9 | 115.2* | nt | 16.7* | 104.2* | 84.1* | 123.5* | 55.6*
COc1ccc(-c2nc3ncccn3c2Br)cc1 | -0.2 | -2.9 | 29.4 | 0.2 | 4.6 | nt | nt | nt | nt
Cc1ccc(F)cc1NC(=O)C1C2CCC(O2)C1C(=O)O (stereo not given) | -23.5 | -3.9 | -0.2 | 23.5 | 1.7 | nt | nt | nt | nt | DiI quencher=-3.5%
COc1ccc(OC)c(Nc2ccc(Nc3cc(OC)ccc3OC)nn2)c1 | 85.9* | -3.1 | 5.3 | -85.9 | 3.4 | nt | nt | nt | nt | DiI quencher=5.09µM*
COc1ccc(C2/C=C\CN(S(=O)(=O)c3ccc(-c4ccccc4)cc3)CC(=O)N2Cc2ccc(F)cc2)cc1 (stereo not given) | 81.2* | -6.7 | nt | -81.2 | 1.8 | nt | nt | nt | nt | DiI quencher=-5.2%
COc1ccc(OC)c2nc(-c3ccc4c(c3)OCO4)ccc12 | 48.8 | -13.9 | 116.7* | -48.8 | 9.5* | 124.9* | 45.8* | 124.3* | 44.2*
CCOC(=O)C1=CN(c2cccc(F)c2)C=C(C(=O)OCC)C1c1cc(OC)c(O)c([N+](=O)[O-])c1 | -1.7 | -7.3 | -0.7 | 1.7 | 3.4 | nt | nt | nt | nt | DiI quencher=7.72µM*
COc1ccc(-c2cc(-c3ccccc3)n[nH]2)c(O)c1 | 33.7 | -11.7 | 125.3* | -33.7 | 8.2* | 73.0* | 16.6* | 121.0* | 38.4*
Fc1ccccc1/C=N/Nc1ncnc2nc[nH]c12 | -20.2 | -1.8 | 129.5* | 20.2 | 11.1* | 82.9* | 39.6* | 98.4* | 47.2*
Cc1ccc2c(c1)C(=O)C(=O)N2CC(=O)Nc1ccc(N2CCOCC2)cc1 | 3.9 | 5.3 | -1.6 | -3.9 | 1.7 | nt | nt | nt | nt | DiI quencher=-10.6%
COc1cccc2sc(Nc3nnc(-c4cccs4)o3)nc12 | -21.1 | ? | 106.3* | 21.1 | 7.7* | 97.0* | 17.9* | 37.0* | 39.9*
Cc1ccccc1NC(=O)Cc1nc(COC(=O)c2cccc(C)c2O)cs1 | 9.7 | 2.0 | -0.8 | -9.7 | 1.5 | nt | nt | nt | nt
O=C(/C=C/c1ccccc1)c1c[nH]c2ccccc12 | 26.0 | -8.5 | 83.8* | -26.0 | 12.2* | 92.6* | 31.5* | 141.6* | 52.2*
Cc1ccc(NC(=O)c2cc(S(=O)(=O)N3CCOCC3)c(Br)s2)cc1 | ? | -5.7 | 20.7 | -72.8 | 0.2 | nt | nt | nt | nt | DiI quencher=2.8%
O=C1c2cccnc2C(Nc2ccccc2Br)N1Cc1ccco1 (stereo not given) | -14.3 | -4.5 | 5.5 | 14.3 | 0.3 | nt | nt | nt | nt
COc1cc(/C=N/N(c2ccccc2)c2ccccc2)ccc1O | 12.2 | -5.4 | -0.2 | -12.2 | -0.8 | nt | nt | nt | nt
CCOC(=O)CCN | -24.0 | 23.6 | 1.2 | 24.0 | 1.5 | nt | nt | nt | nt
CCC(C(=O)NC1CCCC1)N(C(=O)Cn1nnc(-c2ccc(OC)c(OC)c2)n1)c1cccc(O)c1 (stereo not given) | 28.0 | 6.2 | 1.1 | -28.0 | 1.6 | nt | nt | nt | nt | DiI quencher=0.0%
